Structures are written as SMILES. pEC50, pKd, pKi: −log10 of the molar value. Activity calls are given as the source filed them. The rule behind the calls is not given here.

Assay [1] has as its target T1, Neuronal acetylcholine receptor; alpha4/beta2 (Rattus norvegicus, UniProt P09483+P12390). The assay can be described thus: Displacement of [3H]epibatidine from alpha4beta2 nAChR in Sprague-Dawley rat cerebral cortex by beta counting. In kind it is tissue-based. An outline of the steps:
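Sprague-Dawley rat cortical membranes in Tris buffer pH 7 with protease inhibitors. Membranes first blocked with 1 μM α-bungarotoxin. Compound (10 pM to 10 mM) preincubated 30 min at rt, then 0.1 nM [3H]epibatidine (final) added overnight at 4 °C. Nonspecific binding defined with 100 nM unlabeled epibatidine. Filtered and beta counted. Ki from three independent experiments fitted by LIGAND.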

Assay [2] has as its target Neuronal acetylcholine receptor subunit alpha-7 (Rattus norvegicus, UniProt Q05941). The assay can be described thus: Displacement of [125I]alpha-bungarotoxin from alpha7 nAChR in Sprague-Dawley rat cerebral cortex […]. In kind it is tissue-based.
For assay [3], the target named is T2, Neuronal acetylcholine receptor subunit alpha-6/beta-3 (Rattus norvegicus) (UniProt P12391+P43143). The assay can be described thus: Agonist activity at rat alpha6beta2 nAChR assessed as [3H]dopamine release from rat striatum by beta counting relative to 10 uM nicotine. In kind it is functional.
Assay [4] addresses T1, Neuronal acetylcholine receptor; alpha4/beta2. Put plainly: Agonist activity at rat alpha4beta2 nAChR assessed as [3H]dopamine release by beta counting. In kind it is functional. An outline of the steps: (§1)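 Rat striatal slices (150 μm) were preloaded for 30 min with 100 nM [3H]DA in Krebs buffer containing 10 μM pargyline, then washed with pargyline plus 0.5 μM nomifensine. Slices were exposed to agonist for 5 min at 37 °C. […] EC50/Emax came from nonlinear regression; six replicates, ≥3 experiments.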

In assay [5] the target is T3, Neuronal acetylcholine receptor; alpha4/beta2 (Rattus norvegicus) (UniProt P09483+P12390). Put plainly: Agonist activity at rat alpha4beta2 nAChR assessed as [3H]dopamine release from rat striatum by beta counting relative to 10 uM nicotine. In kind it is functional. The method, boiled down:
as §1

The species named for the next assay is Rattus norvegicus. Put plainly: Selectivity ratio of Ki for alpha7 nAChR in Sprague-Dawley rat cerebral cortex to Ki for alpha4beta2 nAChR in Sprague-Dawley rat cerebral cortex. In kind it is tissue-based. The method, boiled down: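 Sprague-Dawley rat cortical membranes, with compound (10 pM–10 mM) preincubated 30 min at rt. α4β2 assay: membranes pretreated with 1 μM α-bungarotoxin, then 0.1 nM [3H]epibatidine overnight at 4 °C. α7 assay: 1 nM [125I]α-bungarotoxin overnight at rt. Ki values were from LIGAND fits of three experiments, and the ratio was taken from these Ki values.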

Assay [6] concerns the target T3, Neuronal acetylcholine receptor; alpha4/beta2 (Rattus norvegicus). Put plainly: Partial agonist activity at Nicotinic acetylcholine alpha4beta2 receptor in rat striatum assessed as [3H]dopamine release by beta counting relative to nicotine. In kind it is functional, tissue-based. The method, boiled down: as §1
In assay [7] the target is T1, Neuronal acetylcholine receptor; alpha4/beta2. Put plainly: Partial agonist activity at Nicotinic acetylcholine alpha4beta2 receptor in rat striatum assessed as [3H]dopamine release by beta counting. In kind it is functional, tissue-based. An outline of the steps: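 Rat striatal slices (150 μm) were preloaded for 30 min with 100 nM [3H]DA in Krebs buffer containing 10 μM pargyline, then washed with pargyline plus 0.5 μM nomifensine. Slices were exposed to agonist for 5 min at 37 °C.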

The next assay has as its system HEK293. Put plainly: Selectivity ratio of Ki for human alpha3beta4 nAChR expressed in human HEK293 cells to Ki for alpha4beta2 nAChR in rat cerebral cortex. In kind it is cell-based.
In assay [8] the target is Neuronal acetylcholine receptor; alpha3/beta4 (Homo sapiens, UniProt P30926+P32297). The assay can be described thus: Displacement of [3H]epibatidine from human alpha3beta4 nAChR expressed in human HEK293 cells by scintillation counting. In kind it is cell-based. An outline of the steps:
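Membranes from HEK293 cells transiently transfected with α3 and β4 cDNAs (harvested at 48 h). Compound was preincubated for 5 min, then 0.25 nM [3H]epibatidine was added overnight at 4 °C in Tris buffer (pH 7) with BSA and no Tween. Nonspecific binding used 100 nM epibatidine. Ki was fitted from three experiments in triplicate.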

Assay [9] has as its target Neuronal acetylcholine receptor; alpha3/beta4 (Rattus norvegicus, UniProt P04757+P12392). Put plainly: Partial agonist activity at rat alpha3beta4 nAChR assessed as [3H]noradrenaline release from rat […] by beta counting. In kind it is functional.
Assay [10] has as its target T2, Neuronal acetylcholine receptor subunit alpha-6/beta-3 (Rattus norvegicus). Put plainly: Partial agonist activity at alpha6beta2 nAChR in rat striatum assessed as decrease in [3H]dopamine release by beta counting in the presence of antagonist alphaconotoxin MII. In kind it is functional, tissue-based.

T1 sequence (P09483 whole entry): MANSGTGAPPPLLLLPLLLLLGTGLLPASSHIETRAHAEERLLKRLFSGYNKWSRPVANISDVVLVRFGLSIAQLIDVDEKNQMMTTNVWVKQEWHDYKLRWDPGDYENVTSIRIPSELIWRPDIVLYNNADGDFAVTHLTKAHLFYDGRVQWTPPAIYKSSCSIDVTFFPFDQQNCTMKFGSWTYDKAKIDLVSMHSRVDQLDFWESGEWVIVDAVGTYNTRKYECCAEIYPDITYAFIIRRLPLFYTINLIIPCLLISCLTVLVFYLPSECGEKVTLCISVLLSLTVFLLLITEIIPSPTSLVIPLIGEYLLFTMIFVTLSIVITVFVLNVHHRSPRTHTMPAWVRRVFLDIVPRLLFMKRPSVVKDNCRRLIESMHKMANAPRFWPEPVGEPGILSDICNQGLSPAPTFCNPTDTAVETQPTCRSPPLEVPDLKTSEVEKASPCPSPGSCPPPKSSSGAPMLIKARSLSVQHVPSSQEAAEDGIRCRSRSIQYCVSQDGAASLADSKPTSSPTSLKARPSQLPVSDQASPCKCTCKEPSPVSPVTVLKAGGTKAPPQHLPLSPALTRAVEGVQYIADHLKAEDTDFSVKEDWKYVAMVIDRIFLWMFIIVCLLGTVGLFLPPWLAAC
T1 sequence (P12390 whole entry): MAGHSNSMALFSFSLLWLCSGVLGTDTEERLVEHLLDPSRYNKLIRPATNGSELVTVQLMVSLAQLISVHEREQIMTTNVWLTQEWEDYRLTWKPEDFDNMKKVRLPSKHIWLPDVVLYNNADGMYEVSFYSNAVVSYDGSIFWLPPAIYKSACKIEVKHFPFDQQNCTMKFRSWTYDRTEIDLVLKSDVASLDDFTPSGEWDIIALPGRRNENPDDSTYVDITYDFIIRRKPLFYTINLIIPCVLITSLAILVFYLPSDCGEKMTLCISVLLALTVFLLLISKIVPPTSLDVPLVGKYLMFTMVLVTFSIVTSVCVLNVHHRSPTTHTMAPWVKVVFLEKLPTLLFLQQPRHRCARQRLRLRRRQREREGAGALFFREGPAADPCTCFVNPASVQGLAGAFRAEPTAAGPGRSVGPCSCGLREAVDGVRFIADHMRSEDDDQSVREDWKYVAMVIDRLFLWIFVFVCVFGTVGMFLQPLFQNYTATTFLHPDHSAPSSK
Sequence of Neuronal acetylcholine receptor subunit alpha-7 (Q05941 whole entry): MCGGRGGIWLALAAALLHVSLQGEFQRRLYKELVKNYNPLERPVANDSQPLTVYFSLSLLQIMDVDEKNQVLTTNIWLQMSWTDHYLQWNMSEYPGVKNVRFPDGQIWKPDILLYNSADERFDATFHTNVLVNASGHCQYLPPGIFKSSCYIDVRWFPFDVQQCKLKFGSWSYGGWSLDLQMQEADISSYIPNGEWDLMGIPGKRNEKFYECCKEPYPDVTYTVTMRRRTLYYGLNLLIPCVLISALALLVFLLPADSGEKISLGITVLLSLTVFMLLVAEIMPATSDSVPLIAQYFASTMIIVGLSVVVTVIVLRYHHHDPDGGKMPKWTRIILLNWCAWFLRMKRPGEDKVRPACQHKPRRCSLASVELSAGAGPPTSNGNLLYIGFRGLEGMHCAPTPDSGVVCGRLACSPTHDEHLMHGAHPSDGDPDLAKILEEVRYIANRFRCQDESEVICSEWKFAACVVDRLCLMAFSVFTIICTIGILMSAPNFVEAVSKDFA
Sequence of Neuronal acetylcholine receptor; alpha3/beta4 (Homo sapiens, UniProt P30926+P32297) (P30926 whole entry): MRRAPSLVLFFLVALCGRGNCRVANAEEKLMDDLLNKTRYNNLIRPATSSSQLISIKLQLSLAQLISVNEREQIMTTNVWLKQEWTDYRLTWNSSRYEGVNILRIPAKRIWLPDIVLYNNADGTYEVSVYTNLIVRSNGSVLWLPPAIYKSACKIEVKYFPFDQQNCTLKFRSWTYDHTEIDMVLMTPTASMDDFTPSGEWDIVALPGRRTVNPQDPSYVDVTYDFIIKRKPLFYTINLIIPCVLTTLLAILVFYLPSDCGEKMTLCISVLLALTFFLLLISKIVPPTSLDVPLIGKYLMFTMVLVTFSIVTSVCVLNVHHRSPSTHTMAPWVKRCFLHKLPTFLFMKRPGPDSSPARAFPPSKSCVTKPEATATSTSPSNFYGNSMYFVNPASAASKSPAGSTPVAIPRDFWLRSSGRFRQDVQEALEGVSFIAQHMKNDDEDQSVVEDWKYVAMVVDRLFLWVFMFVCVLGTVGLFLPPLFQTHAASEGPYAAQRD
Sequence of Neuronal acetylcholine receptor; alpha3/beta4 (Homo sapiens, UniProt P30926+P32297) (P32297 whole entry): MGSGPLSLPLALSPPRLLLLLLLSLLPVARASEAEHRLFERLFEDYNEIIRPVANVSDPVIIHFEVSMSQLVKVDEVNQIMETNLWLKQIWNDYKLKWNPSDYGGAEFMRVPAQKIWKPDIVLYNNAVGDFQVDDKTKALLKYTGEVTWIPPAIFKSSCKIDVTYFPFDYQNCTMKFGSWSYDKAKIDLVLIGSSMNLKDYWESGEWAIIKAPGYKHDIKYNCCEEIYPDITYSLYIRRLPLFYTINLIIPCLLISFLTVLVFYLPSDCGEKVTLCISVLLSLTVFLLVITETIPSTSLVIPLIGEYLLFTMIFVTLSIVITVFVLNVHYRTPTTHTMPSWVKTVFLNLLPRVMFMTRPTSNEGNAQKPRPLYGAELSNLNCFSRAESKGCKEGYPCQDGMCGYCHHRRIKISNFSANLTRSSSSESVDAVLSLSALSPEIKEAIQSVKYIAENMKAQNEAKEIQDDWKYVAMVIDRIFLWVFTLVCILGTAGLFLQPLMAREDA
Sequence of Neuronal acetylcholine receptor; alpha3/beta4 (Rattus norvegicus, UniProt P04757+P12392) (P04757 whole entry): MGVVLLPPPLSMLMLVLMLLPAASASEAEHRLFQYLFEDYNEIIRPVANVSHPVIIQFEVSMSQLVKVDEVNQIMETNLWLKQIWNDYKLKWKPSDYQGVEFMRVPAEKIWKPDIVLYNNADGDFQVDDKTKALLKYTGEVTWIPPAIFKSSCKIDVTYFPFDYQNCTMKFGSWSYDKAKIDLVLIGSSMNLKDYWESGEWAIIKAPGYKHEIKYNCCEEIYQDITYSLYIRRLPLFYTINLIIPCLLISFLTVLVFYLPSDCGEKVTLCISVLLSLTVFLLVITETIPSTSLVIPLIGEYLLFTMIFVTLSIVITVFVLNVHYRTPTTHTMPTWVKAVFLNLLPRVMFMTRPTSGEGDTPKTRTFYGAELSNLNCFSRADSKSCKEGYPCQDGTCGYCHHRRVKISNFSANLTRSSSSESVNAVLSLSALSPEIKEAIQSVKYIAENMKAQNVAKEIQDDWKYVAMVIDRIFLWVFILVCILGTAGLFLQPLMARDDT
Sequence of Neuronal acetylcholine receptor; alpha3/beta4 (Rattus norvegicus, UniProt P04757+P12392) (P12392 whole entry): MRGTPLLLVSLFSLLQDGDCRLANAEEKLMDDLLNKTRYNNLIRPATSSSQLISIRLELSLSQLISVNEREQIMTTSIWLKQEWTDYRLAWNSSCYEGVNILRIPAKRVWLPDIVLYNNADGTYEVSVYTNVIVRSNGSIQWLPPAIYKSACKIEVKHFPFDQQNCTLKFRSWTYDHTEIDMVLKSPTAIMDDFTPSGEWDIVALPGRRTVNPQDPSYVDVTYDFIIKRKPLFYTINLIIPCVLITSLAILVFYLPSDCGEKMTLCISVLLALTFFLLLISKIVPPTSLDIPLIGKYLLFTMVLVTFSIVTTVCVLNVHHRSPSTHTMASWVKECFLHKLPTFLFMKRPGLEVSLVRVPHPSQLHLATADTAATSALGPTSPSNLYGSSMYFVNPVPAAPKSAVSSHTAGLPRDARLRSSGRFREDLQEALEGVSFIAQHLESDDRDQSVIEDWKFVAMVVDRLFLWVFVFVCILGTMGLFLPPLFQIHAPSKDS

For the compound `CN1CCC[C@H]1[C@@H]1COc2ccc(Br)cc2O1`, the pKi in assay [1] was 5.09; in [2] it was 4.66.

As to `Oc1ccc2c(c1)O[C@H]([C@H]1CCCN1)CO2`, the pKi was 5.89 in [1] and 5.52 in assay [2].

For the compound `CN1CCC[C@H]1[C@H]1COc2ccc(-c3ccccc3)cc2O1`, the pKi is 5.51 in [1] and 4.29 in [2].

Turning to `Oc1ccc2c(c1)O[C@@H]([C@@H]1CCCN1)CO2`, the values for the pKi in [1] and in assay [2] were 5.92 and 4.28, respectively.

On to `c1cnc2cc3c(cc2n1)[C@@H]1CNC[C@H]3C1` [VARENICLINE], for which the Efficacy in assay [3] and in [5] was 49% in each case. Further, the pEC50 in assay [4] is 7.34.

As for `CC(C)Oc1ccc2c(c1)O[C@@H]([C@@H]1CCCN1C)CO2`, the figures for the pKi in assay [1] and in [2] were 5.49 and 4.37, respectively.

With `CN1CCC[C@@H]1[C@H]1COc2ccc(O)cc2O1`, the results for the pKi in [1] and in [2] were 5.46 and 5.35, respectively.

As for `COc1ccc2c(c1)O[C@H]([C@@H]1CCCN1C)CO2`, the values for the pKi in [1] and in assay [2] were 4.77 and 4.49, respectively.

Turning to `COc1ccc2c(c1)O[C@@H]([C@@H]1CCCN1C)CO2`, the pKi is 5.38 in assay [1] and 4.59 in assay [2].

In the case of `CC(=O)c1ccc2c(c1)O[C@@H]([C@@H]1CCCN1C)CO2`, the pKi is 4.93 in [1] and 4.52 in assay [2].

As to `Oc1ccc2c(c1)O[C@H]([C@@H]1CCCN1)CO2`, the pKi in assay [1] is 5.05; in assay [2], 4.48.

On to `CC(=O)c1ccc2c(c1)O[C@H]([C@@H]1CCCN1C)CO2` (racemic), for which the values for the pKi in assay [1] and in assay [2] were 4.01 and 3.96, respectively.

Consider `CC(C)Oc1ccc2c(c1)O[C@H]([C@@H]1CCCN1C)CO2`, for which the pKi in [1] was 5.03; in assay [2], 5.21.

Regarding `Oc1ccc2c(c1)O[C@@H]([C@H]1CCCN1)CO2`, the pKi in assay [1] is 4.74; in assay [2] it was 4.46.

Turning to `Cc1ccc2c(c1)O[C@@H]([C@@H]1CCCN1C)CO2`, the figures for the pKi in assay [1] and in assay [2] were 5.24 and 4.19, respectively.

For the compound `Cc1ccc2c(c1)O[C@H]([C@@H]1CCCN1C)CO2`, the pKi is 4.38 in assay [1] and 3.90 in assay [2].

Regarding `CN1CCC[C@H]1[C@@H]1COc2ccc(-c3ccccc3)cc2O1`, the pKi was 4.46 in assay [1] and 4.44 in assay [2].

`CN1CCC[C@H]1[C@@H]1COc2ccc(CO)cc2O1`: the pKi is 4.29 in assay [1] and 4.22 in [2].

As for `CN1CCC[C@@H]1[C@@H]1COc2ccc(O)cc2O1`, the pKi in [1] was 5.52; in [2] it was 5.89.

For the compound `CN1CCC[C@H]1[C@H]1COc2ccc(CO)cc2O1`, the pKi was 5.02 in assay [1] and 4.92 in assay [2].

In the case of `CN1CCC[C@H]1[C@H]1COc2ccc(O)cc2O1`, the Ratio Ki in the assay listed under Rattus norvegicus came to 47. In addition, the pKi in assay [1] was 6.38; in assay [2] it was 4.70.

In assay [1], `CN1CCC[C@H]1[C@H]1COc2ccc(Br)cc2O1` showed a pKd of 10.44 and a pKi of 5.52. Further, in assay [2], the negative logarithm of the Kd (pKd) is 9.52 and the pKi is 4.66.

On to `CN1CCC[C@H]1[C@@H]1COc2ccc(O)cc2O1`, for which the Ratio Ki in the assay listed under Rattus norvegicus is 35; in the assay with HEK293, 26. In addition, the pKi in assay [1] is 7.92; in assay [2], 6.37; in assay [8] it was 6.51. Also, the Efficacy in assay [6] was 51%. For the same compound, the results for the pEC50 in [7] and in assay [9] were 7.09 and 4.75, respectively. Also, the outcome in assay [10] was inactive.

For the origin of these results see ChEMBL document CHEMBL1914327, “Unichiral 2-(2'-pyrrolidinyl)-1,4-benzodioxanes: the 2R,2'S diastereomer of the N-methyl-7-hydroxy analogue is a potent α4β2- and α6β2-nicotinic acetylcholine receptor partial agonist” (J Med Chem, 2011).
